pEC50, pIC50: −log10 of the molar value.
Tests used:
[1] = target: PI3-kinase p110-delta/p85-alpha (Homo sapiens, UniProt O00329); experiment: Inhibition human full length PI3Kdelta catalytic subunit/p85alpha assessed as formation of PIP3 after 30 mins by europium labeled GRP-based TR-FRET assay; assay type: protein-complex assay
Homo sapiens [2] = organism: Homo sapiens; experiment: Selectivity ratio of IC50 for human full length PI3Kalpha catalytic subunit/p85alpha to IC50 for human full length PI3Kdelta catalytic subunit/p85alpha
Method in brief: (§1)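 Ratio calculated from the isoform-specific PI3K IC50 values, with enzyme assays run in quadruplicate.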

Homo sapiens [3] = organism: Homo sapiens; experiment: Selectivity ratio of IC50 for human recombinant PI3Kbeta to IC50 for human full length PI3Kdelta catalytic subunit/p85alpha; method in brief: as §1
Homo sapiens [4] = organism: Homo sapiens; experiment: Selectivity ratio of IC50 for human full length PI3Kgamma to IC50 for human full length PI3Kdelta catalytic subunit/p85alpha; method in brief: as §1
[5] = Clearance in dog hepatocytes at 1 uM by LC/MS/MS analysis; assay type: ADME, cell-based, Canis lupus familiaris, Hepatocyte
[6] = Plasma clearance in beagle dog at 1 mg/kg, iv administered via infusion over 30 mins measured after 24 hrs by LC/MS/MS analysis; assay type: ADME, organism-based, Canis lupus familiaris
Method in brief: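 Dogs, n=3 per route; iv dose 1 mg/kg in 5% ethanol/55% PEG 400/40% citrate buffer pH 2; oral dose 5 mg/kg in 15% Captisol (w/v) in water; plasma pharmacokinetics.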

[7] = Volume of distribution at steady state in Lewis rat at 1 mg/kg, iv administered via infusion over 30 mins measured after 24 hrs by LC/MS/MS analysis; assay type: ADME, organism-based; conditions: in vivo, read-out: Vdss
Method in brief: (§2)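 Female Lewis rats, n=3 per route; 30-min iv infusion at 1 mg/kg and oral dose at 5 mg/kg, both in 30% PEG 400/70% water; plasma concentration-time profiles sampled to 24 h; values as mean ± SD.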

[8] = Half life in beagle dog at 5 mg/kg, po administered through gavage measured after 24 hrs by LC/MS/MS analysis; assay type: ADME, organism-based, Canis lupus familiaris; conditions: in vivo
[9] = Oral bioavailability in Lewis rat at 5 mg/kg administered through gavage measured after 24 hrs by LC/MS/MS analysis; assay type: ADME, organism-based; conditions: in vivo; method in brief: as §2
Rattus norvegicus [10] = experiment: Antiarthritis activity in collagen-induced Lewis rat arthritis model assessed as reduction in ankle swelling administered bid through oral gavage for 7 days measured every day started on day 9 and continuing through day 16 of compound dosing; assay type: functional, organism-based
Method in brief: (§3)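 Female Lewis rats with established collagen-induced arthritis dosed orally by gavage twice daily for 7 days (study days 10–16) with vehicle, 0.34, 1.07, 4.6 or 10 mg/kg, or dexamethasone 0.03 mg/kg; right and left ankle diameters by caliper daily, days 9–16; ankle and knee sections graded 0–5 per histopathology parameter; p < 0.05 versus arthritis + vehicle.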

Rattus norvegicus [11] = experiment: In vivo inhibition of PI3Kdelta in rat B-cells assessed as reduction in […] cell activation; assay type: functional, organism-based
Method in brief: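 Rat whole blood, ex vivo; B-cell activation stimulated by anti-IgD (BCR); EC50 and EC90 derived from inhibition of activation.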

Rattus norvegicus [12] = experiment: Antiarthritis activity in collagen-induced Lewis rat arthritis model assessed as reduction in ankle inflammation at 1.07 mg/kg administered bid through oral gavage for 7 days measured every day started on day 9 and continuing through day 16 of compound dosing relative to vehicle-treated control; assay type: functional; method in brief: as §3
Rattus norvegicus [13] = experiment: In vivo inhibition of PI3Kdelta in collagen-induced Lewis rat arthritis model at 10 mg/kg administered bid through oral gavage at 2 to 12 hrs on 3rd and 7th day of compound dosing; assay type: functional
Method in brief: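 CIA Lewis rats dosed orally twice daily; plasma drug levels measured in blood samples taken at set times post-dose on days 3 and 7; trough PI3Kδ inhibition estimated from EC50/EC90 of the rat whole-blood ex vivo BCR-induced B-cell activation assay.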

Rattus norvegicus [14] = experiment: Antiarthritis activity in collagen-induced Lewis rat arthritis model assessed as reduction in pannus formation at 1.07 mg/kg administered bid through oral gavage for 7 days measured every day started on day 9 and continuing through day 16 of compound dosing relative to vehicle-treated control; assay type: functional; parameters: scale not given: the % may be the effect or the level left; method in brief: as §3
Rattus norvegicus [15] = experiment: Antiarthritis activity in collagen-induced Lewis rat arthritis model assessed as reduction of periosteal bone width at 1.07 mg/kg administered bid through oral gavage for 7 days measured every day started on day 9 and continuing through day 16 of compound dosing relative to vehicle-treated control; assay type: functional; parameters: scale not given: the % may be the effect or the level left; method in brief: as §3
Rattus norvegicus [16] = experiment: Antiarthritis activity in collagen-induced Lewis rat arthritis model assessed as reduction in ankle inflammation administered bid through oral gavage for 7 days measured every day started on day 9 and continuing through day 16 of compound dosing; assay type: functional; method in brief: as §3
Rattus norvegicus [17] = experiment: Antiarthritis activity in collagen-induced Lewis rat arthritis model assessed as reduction in pannus formation administered bid through oral gavage for 7 days measured every day started on day 9 and continuing through day 16 of compound dosing; assay type: functional; method in brief: as §3
Rattus norvegicus [18] = experiment: Antiarthritis activity in collagen-induced Lewis rat arthritis model assessed as reduction of periosteal bone width administered bid through oral gavage for 7 days measured every day started on day 9 and continuing through day 16 of compound dosing; assay type: functional; method in brief: as §3
[19] = AUCinfinity in Lewis rat at 1 mg/kg, iv administered via infusion over 30 mins or at 5 mg/kg, po administered via gavage by LC/MS/MS analysis; assay type: ADME, organism-based; conditions: in vivo; method in brief: as §2

PI3-kinase p110-delta/p85-alpha, sequence (P27986 whole entry): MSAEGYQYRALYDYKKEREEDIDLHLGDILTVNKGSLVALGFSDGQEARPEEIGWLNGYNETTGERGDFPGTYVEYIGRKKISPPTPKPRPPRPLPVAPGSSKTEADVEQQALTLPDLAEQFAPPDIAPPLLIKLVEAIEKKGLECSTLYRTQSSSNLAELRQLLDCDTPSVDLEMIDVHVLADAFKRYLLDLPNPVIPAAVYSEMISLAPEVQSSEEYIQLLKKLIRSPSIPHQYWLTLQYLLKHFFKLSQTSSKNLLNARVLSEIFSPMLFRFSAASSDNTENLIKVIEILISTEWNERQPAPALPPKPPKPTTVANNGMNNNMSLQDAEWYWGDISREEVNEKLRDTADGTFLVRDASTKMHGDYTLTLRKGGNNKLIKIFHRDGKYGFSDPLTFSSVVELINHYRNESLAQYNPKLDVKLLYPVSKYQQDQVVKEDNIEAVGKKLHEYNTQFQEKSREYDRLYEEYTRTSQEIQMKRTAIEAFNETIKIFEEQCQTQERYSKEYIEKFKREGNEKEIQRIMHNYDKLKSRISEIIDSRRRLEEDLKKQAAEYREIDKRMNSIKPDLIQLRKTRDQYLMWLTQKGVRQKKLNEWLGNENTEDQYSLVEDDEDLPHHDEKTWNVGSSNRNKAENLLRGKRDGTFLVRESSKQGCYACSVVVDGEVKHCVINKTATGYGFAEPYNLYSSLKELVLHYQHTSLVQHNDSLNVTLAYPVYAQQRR
PI3-kinase p110-delta/p85-alpha, sequence (O00329 whole entry): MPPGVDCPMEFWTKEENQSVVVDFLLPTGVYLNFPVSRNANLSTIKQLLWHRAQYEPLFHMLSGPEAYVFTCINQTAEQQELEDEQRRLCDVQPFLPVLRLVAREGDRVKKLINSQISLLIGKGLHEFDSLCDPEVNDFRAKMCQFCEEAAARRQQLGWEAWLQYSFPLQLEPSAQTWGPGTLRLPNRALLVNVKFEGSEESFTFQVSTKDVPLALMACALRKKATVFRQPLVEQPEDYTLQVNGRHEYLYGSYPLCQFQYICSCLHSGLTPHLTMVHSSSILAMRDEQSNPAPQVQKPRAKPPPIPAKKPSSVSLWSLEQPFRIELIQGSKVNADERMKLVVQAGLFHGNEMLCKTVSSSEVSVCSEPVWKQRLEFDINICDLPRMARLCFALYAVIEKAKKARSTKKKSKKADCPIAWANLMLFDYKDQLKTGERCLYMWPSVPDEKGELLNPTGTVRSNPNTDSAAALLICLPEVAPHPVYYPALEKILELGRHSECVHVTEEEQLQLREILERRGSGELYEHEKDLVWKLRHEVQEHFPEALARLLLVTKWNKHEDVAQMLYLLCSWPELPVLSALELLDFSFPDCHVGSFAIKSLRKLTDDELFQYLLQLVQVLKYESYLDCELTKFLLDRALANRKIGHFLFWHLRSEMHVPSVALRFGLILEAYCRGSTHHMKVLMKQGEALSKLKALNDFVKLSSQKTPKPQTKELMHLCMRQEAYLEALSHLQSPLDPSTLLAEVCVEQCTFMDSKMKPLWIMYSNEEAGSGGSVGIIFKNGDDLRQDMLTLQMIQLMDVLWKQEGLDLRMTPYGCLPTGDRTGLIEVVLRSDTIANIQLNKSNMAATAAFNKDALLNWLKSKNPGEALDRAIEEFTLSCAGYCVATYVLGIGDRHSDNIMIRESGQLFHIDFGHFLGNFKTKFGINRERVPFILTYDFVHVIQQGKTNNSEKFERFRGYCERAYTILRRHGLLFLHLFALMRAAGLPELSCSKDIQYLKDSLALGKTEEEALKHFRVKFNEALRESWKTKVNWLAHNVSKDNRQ

pIC50 [1]: 8.66 | Ratio IC50 (Homo sapiens [2]): 1900 | Ratio IC50 (Homo sapiens [3]): 650 | Ratio IC50 (Homo sapiens [4]): 180 | CLH [5]: 4.17 mL/min/kg | clearance [6]: 9.67 mL/min/kg | Vd [7]: 2.6 L/kg | half-life [8]: 2.17 h | bioavailability [9]: 106% | EC90 (Rattus norvegicus [11]): 100 nM | pEC50 (Rattus norvegicus [11]; Rattus norvegicus): 7.69 | AUC(0-inf) [19]: 17 µM·h
Structure (SMILES): C[C@H](Nc1nc(N)nc(N)c1C#N)c1nc2cccc(F)c2c(=O)n1-c1cc(F)cc(F)c1
Activity (Rattus norvegicus [10]): Dose-dependent effect | inhibition in vivo at 1.07 mg/kg (Rattus norvegicus [12]): 45% | inhibition in vivo at 10 mg/kg (Rattus norvegicus [13]): > 90% | Activity (Rattus norvegicus [14]): 60% | Activity (Rattus norvegicus [15]): 52% | ED50 (Rattus norvegicus [16]): 1.5 mg/kg | ED50 (Rattus norvegicus [17]): 1.5 mg/kg | ED50 (Rattus norvegicus [18]): 1.5 mg/kg

From ChEMBL document CHEMBL3804828, “2,4,6-Triaminopyrimidine as a Novel Hinge Binder in a Series of PI3Kδ Selective Inhibitors” (J Med Chem, 2016)
